Active and inactive are the calls of the source. The rule behind the calls is not given here.
What was measured:
[1] = test system: PC-3; assay: Induction of apoptosis in human PC3 cells assessed as increase in phosphatidylserine expression on outer cell membrane leaflet at 10 uM by annexin V-FITC and propidium iodine staining-based by flow cytometric analysis; assay type: functional; conditions: TDE = time-dependent effect
Outline: (§1)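 PC-3 cells exposed 48 and 72 h, adherent cells detached with citric saline, stained with FITC-annexin V and propidium iodide, analysed by flow cytometry for annexin V+ cells. Means ± SEM of three experiments, Newman-Keuls test.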

[2] = test system: PC-3; assay: Cytotoxicity against human PC3 cells at 10 '-5 to 10 uM after 72 hrs by XTT assay; assay type: functional, cell-based
[3] = test system: PC-3; assay: Cytotoxicity against human PC3 cells after at 10 uM after 72 hrs by XTT assay; assay type: functional, cell-based
[4] = test system: PC-3; assay: Induction of cell cycle arrest in human PC3 assessed as accumulation of cells at G2/M-phase at 10 nM after 48 hrs by propidium iodide staining-based FACS analysis; assay type: functional
Outline: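 Positive-control treatment of PC-3 cells, then trypsinization, 70% ethanol fixation, propidium iodide DNA staining with 40 μg/mL RNase A, flow cytometric DNA content and modelled phase distribution.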

[5] = test system: PC-3; assay: Induction of cell cycle arrest in human PC3 assessed as accumulation of cells at G0/G1-phase at 10 uM after 24 hrs by propidium iodide staining-based FACS analysis (reference value: 58.7 +/- 1.4%); assay type: functional
[6] = test system: PC-3; assay: Induction of cell cycle arrest in human PC3 assessed as accumulation of cells at G0/G1-phase at 10 uM after 48 hrs by propidium iodide staining-based FACS analysis (reference value: 58.8 +/- 2.2%); assay type: functional
[7] = test system: PC-3; assay: Induction of cell cycle arrest in human PC3 assessed as accumulation of cells at S-phase at 10 uM after 24 hrs by propidium iodide staining-based FACS analysis (reference value: 22.4 +/- 1.3%); assay type: functional
[8] = test system: PC-3; assay: Induction of cell cycle arrest in human PC3 assessed as accumulation of cells at S-phase at 10 uM after 48 hrs by propidium iodide staining-based FACS analysis (reference value: 23.9 +/- 1.1%); assay type: functional
[9] = test system: PC-3; assay: Induction of cell cycle arrest in human PC3 assessed as accumulation of cells at G2/M-phase at 10 uM after 24 hrs by propidium iodide staining-based FACS analysis (reference value: 18.9 +/- 0.3%); assay type: functional
[10] = test system: PC-3; assay: Induction of cell cycle arrest in human PC3 assessed as accumulation of cells at G2/M-phase at 10 uM after 48 hrs by propidium iodide staining-based FACS analysis (reference value: 17.3 +/- 1.2%); assay type: functional
[11] = test system: PC-3; assay: Induction of cell cycle arrest in human PC3 cells assessed as decrease in cyclin D1 expression at 3 to 10 uM after 24 hrs by Western blot analysis; assay type: functional, cell-based
Outline: (§2)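 PC-3 whole-cell lysates at equal protein separated by SDS-PAGE and immunoblotted for cyclin D1 (24 h treatment) or cyclin E and p21Waf1/Cip1 (48 h treatment); actin as loading control; three independent repeats.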

[12] = test system: PC-3; assay: Induction of cell cycle arrest in human PC3 cells assessed as decrease in cyclin E expression at 3 to 10 uM after 48 hrs by Western blot analysis; assay type: functional, cell-based; outline: as §2
[13] = test system: PC-3; assay: Induction of cell cycle arrest in human PC3 cells assessed as change in p21WAF1/Cip1 level at 3 to 10 uM after 48 hrs by Western blot analysis; assay type: functional, cell-based; outline: as §2
[14] = test system: PC-3; assay: Induction of apoptosis in human PC3 cells assessed as increase in phosphatidylserine expression on outer cell membrane leaflet at 3 to 30 uM by annexin V-FITC and propidium iodine staining-based by flow cytometric analysis; assay type: functional; conditions: TDE = time-dependent effect; outline: as §1
[15] = test system: PC-3; assay: Induction of apoptosis in human PC3 cells assessed as increase in phosphatidylserine expression on outer cell membrane leaflet after 48 to 72 hrs by annexin V-FITC and propidium iodine staining-based by flow cytometric analysis; assay type: functional; outline: as §1
[16] = test system: PC-3; assay: Induction of apoptosis in human PC3 cells assessed as DNA fragmentation at 10 uM after 72 hrs by SDS-PAGE analysis; assay type: functional, cell-based; conditions: in the assay text read “agarose gel electrophoresis” for “SDS-PAGE analysis”
Outline: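 PC-3 cells cultured with compound or solvent for 72 h; floating cells lysed in buffer of 100 mM Tris-HCl pH 8.0, 2 mM EDTA, 0.8% SDS, RNase A and proteinase K; DNA ladder resolved on 1.5% agarose gel.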

[17] = test system: PC-3; assay: Cytotoxicity against human PC3 cells at 30 uM after 48 hrs by XTT assay; assay type: functional, cell-based; conditions: PC-3, 48 h
[18] = test system: PC-3; assay: Cytotoxicity against human PC3 cells at 4 uM after 72 hrs by XTT assay; assay type: functional, cell-based; conditions: PC-3, 72 h
[19] = test system: PC-3; assay: Cytotoxicity against human PC3 cells after at 30 uM after 48 to 72 hrs by XTT assay; assay type: functional, cell-based
[20] = Cytotoxicity against human RWPE1 cells at 1 to 30 uM after 48 hrs by XTT assay; assay type: cell-based; conditions: rwpe-1, 48 h
Outline: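 Normal prostate epithelial RWPE-1 cells (HPV18-immortalized) grown in keratinocyte serum-free medium, 3–5 × 10^3 cells/well, treated 48 h; viability by XTT reduction (final 125 μM XTT, 25 μM phenazine methosulfate, 4 h), A450. Means ± SEM of 3–5 experiments in triplicate.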

[21] = test system: PC-3; assay: Antiproliferative activity against human PC3 cells assessed as reduction in colony formation after 21 days using crystal violet staining by anchorage-independent soft agar assay; assay type: functional, cell-based
Outline: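 PC-3 cells (Ham's F12-K, 10% FCS) seeded at 1000 cells/cm2 in 0.35% agar with 10 μM compound or solvent; colonies grown 21 days, fixed and stained with crystal violet.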

[22] = test system: PC-3; assay: Antitumor activity against human PC3 cells xenografted in chicken chorioallantoic membrane assessed as decrease in tumor size treated topically QD for 4 days by immunohistochemical analysis; assay type: functional, cell-based
Outline: (§3)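 0.7× 10^6 log-phase PC-3 cells in 20 μL medium/matrigel (1:1) grafted onto chicken CAM; from day 1, topical 20 μL compound or solvent once daily for 4 days. Xenografts fixed, paraffin-embedded, immunostained for Ki-67 with hematoxylin counterstain; staining quantified by image analysis; n = 3–6.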

[23] = test system: PC-3; assay: Antitumor activity against human PC3 cells xenografted in chicken chorioallantoic membrane assessed as inhibition of cell proliferation treated topically QD for 4 days by immunohistochemical analysis; assay type: functional, cell-based; outline: as §3
[24] = test system: PC-3; assay: Antitumor activity against human PC3 cells xenografted in chicken chorioallantoic membrane assessed as inhibition of tumor angiogenesis treated topically QD for 4 days using desmin staining by immunohistochemical analysis; assay type: functional, cell-based
Outline: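 PC-3 cells (0.7× 10^6 in 20 μL medium/matrigel 1:1) grafted onto chicken CAM, dosed topically with 20 μL compound or solvent once daily for 4 days from day 1. Paraffin sections immunostained for desmin as angiogenesis marker, hematoxylin counterstain; staining quantified by image analysis; n = 3–6.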

[25] = test system: PC-3; assay: Cytotoxicity against human PC3 cells assessed as cell death at 3 to 30 uM after 48 hrs by LDH-release assay in presence of 10 uM of pan-caspase inhibitor z-VAD-fmk

For `CC(=O)O[C@@]12CO[C@@H]1C[C@H](O)[C@@]1(C)C(=O)[C@H](O)C3=C(C)[C@@H](OC(=O)[C@H](O)[C@@H](NC(=O)OC(C)(C)C)c4ccccc4)C[C@@](O)([C@@H](OC(=O)c4ccccc4)[C@H]21)C3(C)C`, the Activity [1] was “tde”, the Activity [2] was “Active” and the Activity [3] was “inactive”. For the same compound, the Activity [4] was “Active”.
Work on `CC(C)=CCC/C(C)=C/CC/C(C)=C/CC[C@@H]1[C@@]2(C)CC[C@H](O)C(C)(C)[C@@H]2CC[C@@]1(C)O` yielded an Activity [5] of 75.4%, an Activity [6] of 74.2% and an Activity [7] of 5.6%. It also gave an Activity [8] of 9.3%, an Activity [9] of 18.9% and an Activity [10] of 17.3%. The Activity [11] was “Active”, the Activity [12] was “Active” and the Activity [13] was “inactive”. The Activity [14] was “tde”, the Activity [15] was “Dose-dependent effect” and the Activity [16] was “Active”. For the same compound, the IC50 [17] was 30 µM, the IC50 [18] was 4 µM and the Activity [2] was “Active”. For the same compound, the Activity [19] was “Active”, the Activity [20] was “Non-toxic” and the Activity [21] was “Dose-dependent effect”. For the same compound, the Activity [22] was “Dose-dependent effect”, the Activity [23] was “Dose-dependent effect” and the Activity [24] was “Dose-dependent effect”. For the same compound, the Activity [25] was “inactive”.
